Laboratory results published in ChEMBL document CHEMBL4715736, “Identification of anticancer agents based on the thieno[2,3-b]pyridine and 1H-pyrazole molecular scaffolds” (2016).

Test system: Malme-3M
Test: Growth inhibition of human Malme-3M cells incubated for 48 hrs by sulforhodamine B assay
Type: functional
Conditions: not given
Outline: (§1)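 NCI60 panel at the NCI Developmental Therapeutics Program. Only compounds active in the 10 µM screen went to dose-response testing. GI50, the concentration giving 50% of maximal inhibition of proliferation, and TGI, the concentration giving total growth inhibition, were derived from the dose-response curves.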

SMILES | GI50 [µM] | LC50 [µM] | TGI [µM]
Nc1c(C(=O)Nc2ccccc2)sc2nc3c(cc12)CN(Cc1ccccc1)CC3 | 3.8 | > 100 | > 100

Test system: LOX IMVI
Test: Growth inhibition of human LOX IMVI cells assessed as cell growth at 0.01 uM incubated for 48 hrs by sulforhodamine B assay relative to control
Type: functional
Conditions: read-out: Activity

SMILES | growth at 0.01 µM [%]
Nc1c(C(=O)Nc2ccccc2)sc2nc3c(cc12)CN(Cc1ccccc1)CC3 | 94

Test system: 786-0
Test: Growth inhibition of human 786-0 cells assessed as cell growth at 0.01 uM incubated for 48 hrs by sulforhodamine B assay relative to control
Type: functional
Conditions: read-out: Activity
Outline: (§2)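 NCI Developmental Therapeutics Program NCI60 panel. Compounds that were active in the 10 µM one-dose screen went on to dose–response testing. Growth at each concentration is expressed relative to untreated control (100%). GI50 (concentration giving 50% of maximal inhibition of proliferation) and TGI (concentration giving total growth inhibition) were derived from the curves.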

SMILES | growth at 0.01 µM [%]
Nc1c(C(=O)Nc2ccccc2)sc2nc3c(cc12)CN(Cc1ccccc1)CC3 | 96

Test system: NCI-H460
Test: Growth inhibition of human NCI-H460 cells incubated for 48 hrs by sulforhodamine B assay
Type: functional
Conditions: not given
Outline: as §1

SMILES | GI50 [µM] | LC50 [µM] | TGI [µM]
Nc1c(C(=O)Nc2ccccc2)sc2nc3c(cc12)CN(Cc1ccccc1)CC3 | 7.51 | > 100 | > 100

Test system: OVCAR-5
Test: Growth inhibition of human OVCAR-5 cells assessed as cell growth at 0.01 uM incubated for 48 hrs by sulforhodamine B assay relative to control
Type: functional
Conditions: read-out: Activity

SMILES | growth at 0.01 µM [%]
Nc1c(C(=O)Nc2ccccc2)sc2nc3c(cc12)CN(Cc1ccccc1)CC3 | 99

Test system: CAKI-1
Test: Growth inhibition of human CAKI-1 cells assessed as cell growth at 0.1 uM incubated for 48 hrs by sulforhodamine B assay relative to control
Type: functional
Conditions: read-out: Activity
Outline: as §2

SMILES | growth at 0.1 µM [%]
Nc1c(C(=O)Nc2ccccc2)sc2nc3c(cc12)CN(Cc1ccccc1)CC3 | 86

Test system: SW-620
Test: Growth inhibition of human SW-620 cells assessed as cell growth at 0.01 uM incubated for 48 hrs by sulforhodamine B assay relative to control
Type: functional
Conditions: read-out: Activity

SMILES | growth at 0.01 µM [%]
Nc1c(C(=O)Nc2ccccc2)sc2nc3c(cc12)CN(Cc1ccccc1)CC3 | 98

Test system: SF-268
Test: Growth inhibition of human SF-268 cells assessed as cell growth at 0.1 uM incubated for 48 hrs by sulforhodamine B assay relative to control
Type: functional
Conditions: read-out: Activity

SMILES | growth at 0.1 µM [%]
Nc1c(C(=O)Nc2ccccc2)sc2nc3c(cc12)CN(Cc1ccccc1)CC3 | 99

Test system: NCI/ADR-RES
Test: Growth inhibition of human NCI/ADR-RES cells assessed as cell growth at 0.1 uM incubated for 48 hrs by sulforhodamine B assay relative to control
Type: functional
Conditions: read-out: Activity

SMILES | growth at 0.1 µM [%]
Nc1c(C(=O)Nc2ccccc2)sc2nc3c(cc12)CN(Cc1ccccc1)CC3 | 101

Test system: U-251
Test: Growth inhibition of human U-251 cells assessed as cell growth at 1 uM incubated for 48 hrs by sulforhodamine B assay relative to control
Type: functional
Conditions: read-out: Activity

SMILES | growth at 1 µM [%]
Nc1c(C(=O)Nc2ccccc2)sc2nc3c(cc12)CN(Cc1ccccc1)CC3 | 101

Test system: M14
Test: Growth inhibition of human M14 cells assessed as cell growth at 0.1 uM incubated for 48 hrs by sulforhodamine B assay relative to control
Type: functional
Conditions: read-out: Activity

SMILES | growth at 0.1 µM [%]
Nc1c(C(=O)Nc2ccccc2)sc2nc3c(cc12)CN(Cc1ccccc1)CC3 | 91

Test system: OVCAR-5
Test: Growth inhibition of human OVCAR-5 cells assessed as cell growth at 100 uM incubated for 48 hrs by sulforhodamine B assay relative to control
Type: functional
Conditions: read-out: Activity

SMILES | growth at 100 µM [%]
Nc1c(C(=O)Nc2ccccc2)sc2nc3c(cc12)CN(Cc1ccccc1)CC3 | 66

Test system: CAKI-1
Test: Growth inhibition of human CAKI-1 cells assessed as cell growth at 0.01 uM incubated for 48 hrs by sulforhodamine B assay relative to control
Type: functional
Conditions: read-out: Activity
Outline: as §2

SMILES | growth at 0.01 µM [%]
Nc1c(C(=O)Nc2ccccc2)sc2nc3c(cc12)CN(Cc1ccccc1)CC3 | 93

Test system: U-251
Test: Growth inhibition of human U-251 cells incubated for 48 hrs by sulforhodamine B assay
Type: functional
Conditions: not given
Outline: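 NCI DTP 60-line human tumour panel. Dose-response curves were run only for ligands active in the initial 10 µM screen. GI50 (concentration giving 50% of maximal inhibition of proliferation) and TGI (concentration giving total growth inhibition) were derived from these curves.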

SMILES | GI50 [µM] | LC50 (concentration killing 50% of cells) [µM] | TGI [µM]
Nc1c(C(=O)Nc2ccccc2)sc2nc3c(cc12)CN(Cc1ccccc1)CC3 | 13.9 | > 100 | > 100

Test system: SN12C
Test: Growth inhibition of human SN12C cells assessed as cell growth at 100 uM incubated for 48 hrs by sulforhodamine B assay relative to control
Type: functional
Conditions: read-out: Activity

SMILES | growth at 100 µM [%]
Nc1c(C(=O)Nc2ccccc2)sc2nc3c(cc12)CN(Cc1ccccc1)CC3 | 47

Test system: Malme-3M
Test: Growth inhibition of human Malme-3M cells assessed as cell growth at 0.1 uM incubated for 48 hrs by sulforhodamine B assay relative to control
Type: functional
Conditions: read-out: Activity

SMILES | growth at 0.1 µM [%]
Nc1c(C(=O)Nc2ccccc2)sc2nc3c(cc12)CN(Cc1ccccc1)CC3 | 88

Test system: HOP-92
Test: Growth inhibition of human HOP-92 cells incubated for 48 hrs by sulforhodamine B assay
Type: functional
Conditions: not given
Outline: as §1

SMILES | GI50 [µM] | LC50 (concentration killing 50% of the starting cells) [µM] | TGI [µM]
Nc1c(C(=O)Nc2ccccc2)sc2nc3c(cc12)CN(Cc1ccccc1)CC3 | 2.48 | > 100 | 20.4

Test system: SF-539
Test: Growth inhibition of human SF-539 cells assessed as cell growth at 0.1 uM incubated for 48 hrs by sulforhodamine B assay relative to control
Type: functional
Conditions: read-out: Activity

SMILES | growth at 0.1 µM [%]
Nc1c(C(=O)Nc2ccccc2)sc2nc3c(cc12)CN(Cc1ccccc1)CC3 | 90

Test system: HCC 2998
Test: Growth inhibition of human HCC 2998 cells incubated for 48 hrs by sulforhodamine B assay
Type: functional
Conditions: not given

SMILES | GI50 [µM] | TGI [µM]
Nc1c(C(=O)Nc2ccccc2)sc2nc3c(cc12)CN(Cc1ccccc1)CC3 | 76.1 | > 100

Same assay, conditions: read-out: LC50 (the source's name)

SMILES | CC50 [µM]
Nc1c(C(=O)Nc2ccccc2)sc2nc3c(cc12)CN(Cc1ccccc1)CC3 | > 100

Test system: NCI-H460
Test: Growth inhibition of human NCI-H460 cells assessed as cell growth at 0.01 uM incubated for 48 hrs by sulforhodamine B assay relative to control
Type: functional
Conditions: read-out: Activity

SMILES | growth at 0.01 µM [%]
Nc1c(C(=O)Nc2ccccc2)sc2nc3c(cc12)CN(Cc1ccccc1)CC3 | 101

Test system: NCI-H322M
Test: Growth inhibition of human NCI-H322M cells assessed as cell growth at 0.01 uM incubated for 48 hrs by sulforhodamine B assay relative to control
Type: functional
Conditions: read-out: Activity

SMILES | growth at 0.01 µM [%]
Nc1c(C(=O)Nc2ccccc2)sc2nc3c(cc12)CN(Cc1ccccc1)CC3 | 93

Test system: TK-10
Test: Growth inhibition of human TK-10 cells assessed as cell growth at 100 uM incubated for 48 hrs by sulforhodamine B assay relative to control
Type: functional
Conditions: read-out: Activity

SMILES | growth at 100 µM [%]
Nc1c(C(=O)Nc2ccccc2)sc2nc3c(cc12)CN(Cc1ccccc1)CC3 | -7

Test system: DU-145
Test: Growth inhibition of human DU-145 cells assessed as cell growth at 0.1 uM incubated for 48 hrs by sulforhodamine B assay relative to control
Type: functional
Conditions: read-out: Activity
Outline: as §2

SMILES | growth at 0.1 µM [%]
Nc1c(C(=O)Nc2ccccc2)sc2nc3c(cc12)CN(Cc1ccccc1)CC3 | 107

Test system: SNB-19
Test: Growth inhibition of human SNB-19 cells assessed as cell growth at 0.01 uM incubated for 48 hrs by sulforhodamine B assay relative to control
Type: functional
Conditions: read-out: Activity

SMILES | growth at 0.01 µM [%]
Nc1c(C(=O)Nc2ccccc2)sc2nc3c(cc12)CN(Cc1ccccc1)CC3 | 93

Test system: K562
Test: Growth inhibition of human K562 cells assessed as cell growth at 1 uM incubated for 48 hrs by sulforhodamine B assay relative to control
Type: functional
Conditions: read-out: Activity

SMILES | growth at 1 µM [%]
Nc1c(C(=O)Nc2ccccc2)sc2nc3c(cc12)CN(Cc1ccccc1)CC3 | 88

Test system: 786-0
Test: Growth inhibition of human 786-0 cells assessed as cell growth at 0.1 uM incubated for 48 hrs by sulforhodamine B assay relative to control
Type: functional
Conditions: read-out: Activity
Outline: as §2

SMILES | growth at 0.1 µM [%]
Nc1c(C(=O)Nc2ccccc2)sc2nc3c(cc12)CN(Cc1ccccc1)CC3 | 90

Test system: SK-OV-3
Test: Growth inhibition of human SK-OV-3 cells assessed as cell growth at 0.01 uM incubated for 48 hrs by sulforhodamine B assay relative to control
Type: functional
Conditions: read-out: Activity

SMILES | growth at 0.01 µM [%]
Nc1c(C(=O)Nc2ccccc2)sc2nc3c(cc12)CN(Cc1ccccc1)CC3 | 97

Test system: UO-31
Test: Growth inhibition of human UO-31 cells assessed as cell growth at 1 uM incubated for 48 hrs by sulforhodamine B assay relative to control
Type: functional
Conditions: read-out: Activity

SMILES | growth at 1 µM [%]
Nc1c(C(=O)Nc2ccccc2)sc2nc3c(cc12)CN(Cc1ccccc1)CC3 | 83

Test system: Malme-3M
Test: Growth inhibition of human Malme-3M cells assessed as cell growth at 100 uM incubated for 48 hrs by sulforhodamine B assay relative to control
Type: functional
Conditions: read-out: Activity

SMILES | growth at 100 µM [%]
Nc1c(C(=O)Nc2ccccc2)sc2nc3c(cc12)CN(Cc1ccccc1)CC3 | 14

Test system: OVCAR-3
Test: Growth inhibition of human OVCAR-3 cells assessed as cell growth at 1 uM incubated for 48 hrs by sulforhodamine B assay relative to control
Type: functional
Conditions: read-out: Activity

SMILES | growth at 1 µM [%]
Nc1c(C(=O)Nc2ccccc2)sc2nc3c(cc12)CN(Cc1ccccc1)CC3 | 100

Test system: NCI-H226
Test: Growth inhibition of human NCI-H226 cells assessed as cell growth at 1 uM incubated for 48 hrs by sulforhodamine B assay relative to control
Type: functional
Conditions: read-out: Activity

SMILES | growth at 1 µM [%]
Nc1c(C(=O)Nc2ccccc2)sc2nc3c(cc12)CN(Cc1ccccc1)CC3 | 92

Test system: M14
Test: Growth inhibition of human M14 cells incubated for 48 hrs by sulforhodamine B assay
Type: functional
Conditions: not given
Outline: as §1

SMILES | GI50 [µM] | LC50 (concentration killing 50% of cells) [µM] | TGI [µM]
Nc1c(C(=O)Nc2ccccc2)sc2nc3c(cc12)CN(Cc1ccccc1)CC3 | 30.8 | > 100 | > 100

Test system: NCI-H522
Test: Growth inhibition of human NCI-H522 cells assessed as cell growth at 0.1 uM incubated for 48 hrs by sulforhodamine B assay relative to control
Type: functional
Conditions: read-out: Activity

SMILES | growth at 0.1 µM [%]
Nc1c(C(=O)Nc2ccccc2)sc2nc3c(cc12)CN(Cc1ccccc1)CC3 | 87

Test system: UACC-62
Test: Growth inhibition of human UACC-62 cells assessed as cell growth at 0.1 uM incubated for 48 hrs by sulforhodamine B assay relative to control
Type: functional
Conditions: read-out: Activity

SMILES | growth at 0.1 µM [%]
Nc1c(C(=O)Nc2ccccc2)sc2nc3c(cc12)CN(Cc1ccccc1)CC3 | 92

Test system: SK-MEL-2
Test: Growth inhibition of human SK-MEL-2 cells assessed as cell growth at 0.01 uM incubated for 48 hrs by sulforhodamine B assay relative to control
Type: functional
Conditions: read-out: Activity

SMILES | growth at 0.01 µM [%]
Nc1c(C(=O)Nc2ccccc2)sc2nc3c(cc12)CN(Cc1ccccc1)CC3 | 96
